In ChEMBL document CHEMBL1681731, “Synthesis, in vitro anti-inflammatory and cytotoxic evaluation, and mechanism of action studies of 1-benzoyl-β-carboline and 1-benzoyl-3-carboxy-β-carboline derivatives” (Bioorg Med Chem, 2011):
Activity calls are given as the source filed them. No cut-off for these calls is given here.

Legend:
[1] = Cytotoxicity against mouse […] cells by MTT assay; assay type: functional
Method in brief: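 Viability of RAW 264.7 cells taken as mitochondrial reduction of MTT to formazan. Formazan read at OD550.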

[2] = Antiinflammatory activity against mouse […] cells assessed as inhibition of lipopolysaccharide/interferon-gamma induced nitric oxide production; assay type: functional, cell-based; conditions: Mus musculus; read-out: EC50
Method in brief: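 RAW 264.7 cells in DMEM/10% FCS, passages 9–20. Nitrite induced by LPS (1 µg/mL) plus IFN-γ (50 U/mL) for 18 h with or without compound. Griess reagent (1% sulfanilamide, 0.1% naphthylenediamine in 5% H3PO4) read at OD550. EC50 calculated.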

RAW264.7 [3] = experiment: Antiinflammatory activity against mouse RAW264.7 cells assessed as reduction of lipopolysaccharide/interferon-gamma induced PGE2 production at 10 uM after 18 hrs; assay type: functional; conditions: RAW264.7, 18 h
Method in brief: (§1)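 RAW 264.7 macrophages (passages 9–20) stimulated with LPS/IFN-γ; compound tested at 1, 3 and 10 µM. Supernatant PGE2 measured by competitive EIA: anti-PGE2 antibody plus peroxidase-PGE2 tracer, 1 h RT; TMB/H2O2 30 min; H2SO4 stop; A450. Results given as % inhibition.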

RAW264.7 [4] = experiment: Antiinflammatory activity against mouse RAW264.7 cells assessed as reduction of lipopolysaccharide/interferon-gamma induced PGE2 production at 1 uM by EIA; assay type: functional; method in brief: as §1
RAW264.7 [5] = experiment: Antiinflammatory activity against mouse RAW264.7 cells assessed as reduction of lipopolysaccharide/interferon-gamma induced PGE2 production at 3 uM after 18 hrs; assay type: functional; conditions: RAW264.7, 18 h; method in brief: as §1
[6] = Therapeutic index, ratio of CC50 for mouse […] cells to EC50 for inhibition of lipopolysaccharide/interferon-gamma induced nitric oxide production in mouse […] cells; assay type: cell-based; conditions: read-out: TI
DU-145 = experiment: Cytotoxicity activity against human DU145 cells assessed as growth inhibition at 10 ug/ml after 72 hrs sulforhodamine B assay; assay type: functional; conditions: DU-145, 72 h
Method in brief: (§2)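 Cells kept in RPMI-1640/10% FBS with antibiotics at 37 °C, 5% CO2. Trypsinized cells seeded and given compound from DMSO-diluted stock. Incubated 72 h, then fixed with 10% TCA. Stained 10 min with 0.4% sulforhodamine B in 1% HOAc, washed, dye dissolved in 10 mM Trizma. A515 read; growth relative to net protein increase of controls.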

KB = experiment: Cytotoxicity activity against human KB cells assessed as growth inhibition at 10 ug/ml after 72 hrs sulforhodamine B assay; assay type: functional; method in brief: as §2
[7] = Antiinflammatory activity against human neutrophil assessed as inhibition of N-formyl-l-methionyl phenylalanine/cytochalasin B-induced superoxide anion generation by spectrophotometry; assay type: functional, cell-based
Method in brief: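 Ferricytochrome c (0.5 mg/mL) reduction, SOD-inhibitable, with 1 mM Ca2+. Neutrophils (6 × 10^5 cells/mL) equilibrated 2 min at 37 °C, then drug or 0.1% DMSO for 5 min. Cytochalasin B 1 µg/mL preincubation, then 100 nM FMLP for 3 min. A550 monitored continuously with stirring. IC50 computed; mean ± SEM, n = 3.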

[8] = Antiinflammatory activity against human neutrophil assessed as inhibition of N-formyl-l-methionyl phenylalanine/cytochalasin B-induced elastase release; assay type: functional, cell-based
Method in brief: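 Neutrophils (6 × 10^5/mL) supplemented with 100 µM MeO-Suc-Ala-Ala-Pro-Val-p-nitroanilide, equilibrated 2 min at 37 °C, then given drug or 0.1% DMSO vehicle for 5 min. Activated with 100 nM FMLP plus 0.5 µg/mL cytochalasin B. Absorbance at 405 nm followed continuously. Release expressed as percent of drug-free activated control. IC50 computed; mean ± SEM, n = 3.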

[9] = Cytotoxicity activity against human KBVIN cells assessed as growth inhibition at 10 ug/ml after 72 hrs sulforhodamine B assay; assay type: functional; method in brief: as §2
A549 = experiment: Cytotoxicity activity against human A549 cells assessed as growth inhibition at 10 ug/ml after 72 hrs sulforhodamine B assay; assay type: functional; conditions: A549, 72 h; method in brief: as §2
[10] = system: Radical scavenging activity; experiment: Antioxidant activity assessed as residual DPPH radical scavenging activity; assay type: functional

Compound	CC50 [1] [µM]	EC50 [2] [µM]	inhibition at 10 µM (RAW264.7 [3]) [%]	inhibition at 1 µM (RAW264.7 [4]) [%]	inhibition at 3 µM (RAW264.7 [5]) [%]	selectivity ratio [6]	GI50 (DU-145) [µM]	GI50 (KB) [µM]	IC50 [7] [µM]	IC50 [8] [µM]	GI50 [9] [µM]	GI50 (A549) [µM]	Activity [10]
N=C(N)NN [PIMAGEDINE]	358	22.6	42	8	21	16	–	–	–	–	–	–	–
O=C(c1cccc(Br)c1)c1nccc2c1[nH]c1ccccc12	51.4	1.16	–	97	98	44	> 40	> 40	> 30	> 30	> 40	> 40	–
COC(=O)c1cc2c([nH]c3ccccc32)c(C(=O)c2ccc(OC)cc2)n1	1.95	0.51	–	98	100	4	> 40	> 40	> 30	> 30	> 40	> 40	–
O=C(c1ccc([N+](=O)[O-])cc1)c1nccc2c1[nH]c1ccccc12	3.86	0.66	100	0	100	6	> 40	> 40	> 30	> 30	> 40	> 40	–
O=C(c1ccccc1Br)c1nccc2c1[nH]c1ccccc12	53.8	6.97	89	0	37	8	> 40	> 40	> 30	> 30	> 40	> 40	–
CC(=O)O[C@H]1C(=O)[C@@]2(C)[C@H]([C@H](OC(=O)c3ccccc3)[C@]3(O)C[C@H](OC(=O)[C@H](O)[C@@H](NC(=O)c4ccccc4)c4ccccc4)C(C)=C1C3(C)C)[C@]1(OC(C)=O)CO[C@@H]1C[C@@H]2O [PACLITAXEL]	–	–	–	–	–	–	0.00555	0.00487	–	–	> 1	0.00558	–
COc1ccc(C(=O)c2nccc3c2[nH]c2ccccc23)cc1	83.4	4.59	95	0	95	18	> 40	> 40	> 30	> 30	> 40	> 40	–
COc1cccc(C(=O)c2nc(C(=O)O)cc3c2[nH]c2ccccc23)c1	–	–	–	–	–	–	–	–	–	–	–	–	inactive
Cc1cccc(C(=O)c2nc(C(=O)O)cc3c2[nH]c2ccccc23)c1	16.4	0.47	–	98	100	34	–	–	–	–	–	–	inactive
O=c1cc(N2CCOCC2)oc2c(-c3ccccc3)cccc12 [LY-294002]	–	–	–	–	–	–	–	–	1.12	1.92	–	–	–
OC(c1ccccc1)c1nccc2c1[nH]c1ccccc12 (stereo not given)	57.4	0.31	0	0	0	186	> 40	> 40	7.88	> 30	22.6	> 40	–
O=C(c1ccc(Br)cc1)c1nccc2c1[nH]c1ccccc12	149	0.3	–	98	100	492	> 40	> 40	> 30	> 30	> 40	> 40	–
